This is a sample that favours compounds with a hit; in the whole collection about 2% have one here.
CCR6 antag: CCR6 (human) receptor antagonism. CHO-K1 CCR6 PathHunter beta-arrestin, luminescence, CCL20-stimulated. inhibition, % at 20 µM. 340,000 tested, 0.49% active. AID 493098;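 active = compounds whose inhibition of the agonist-driven luminescence signal at 20 µM reaches about 50%, limit read from the data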;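 note: cells stimulated with CCL20 at 14 nM final; plate controls were DMSO with CCL20 for no effect and DMSO without agonist for full effect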
APJ antag: antagonists of human APJ apelin receptor. 330,000 tested, 0.32% active. CHO-K1 APJ beta-arrestin complementation, luminescence. inhibition, % at 20 µM. P35414;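 active = inhibition above about 40% at 20 µM, limit read from the data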;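 note: cells challenged with 10 nM apelin-13 agonist together with compound; plate controls were apelin-13 plus DMSO wells for no effect and DMSO wells lacking apelin-13 for full effect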
Target sequence (P35414 whole entry, looked up): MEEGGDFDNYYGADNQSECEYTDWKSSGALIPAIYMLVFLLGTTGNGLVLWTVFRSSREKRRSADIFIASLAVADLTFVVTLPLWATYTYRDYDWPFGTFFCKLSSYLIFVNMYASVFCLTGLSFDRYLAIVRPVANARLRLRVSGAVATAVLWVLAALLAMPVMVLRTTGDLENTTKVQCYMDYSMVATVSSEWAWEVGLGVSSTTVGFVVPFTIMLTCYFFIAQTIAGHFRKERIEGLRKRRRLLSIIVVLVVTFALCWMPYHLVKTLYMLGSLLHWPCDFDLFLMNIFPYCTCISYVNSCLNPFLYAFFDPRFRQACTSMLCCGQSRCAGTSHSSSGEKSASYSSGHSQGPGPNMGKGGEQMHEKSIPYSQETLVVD
CXCR6 block: inhibitors of human CXCR6 receptor. O00574. CHO-K1 PathHunter CXCR6 beta-arrestin, luminescence. inhibition, % at 20 µM. 360,000 tested, 0.36% active. AID 602244; in the data active = inhibition above about 34%, passing the limit was not always enough;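 note: antagonist mode with CXCL16 agonist at 10 nM final; 0% = 10 nM CXCL16 with DMSO and 100% = unstimulated wells without agonist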
APJ ag: activates the human apelin receptor APJ | CHO-K1 APJ PathHunter beta-arrestin, luminescence; 0% DMSO wells, 100% apelin | activation, % at 20 µM | 330,000 tested, 0.11% active | AID 2520;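 active = activation more than six SD over the plate average, tested at 20 µM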;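 note: 0% = DMSO alone and 100% = apelin-13 at 10 nM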
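assay system = CHO-K1 APJ beta-arrestin complementation cell line | input = cell density 1000 per well | dosing = compound 20 µM once, DMSO 1% | timing = compound 90 min 25 °C, reagent 1 h | measured by = luminescence from split beta-galactosidase complementation, Galacton Star/Emerald II substrate | read-out basis = APJ agonist activity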
EBI2 block: antagonists of human EBI2 receptor; EBI2 beta-arrestin recruitment, luminescence, 7a,25-OHC stimulated; inhibition, % at 5 µM; 360,000 tested, 0.81% active; in the data active = inhibition above about 38%;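 note: enzyme fragment complementation signal reports receptor beta-arrestin coupling in cells; 0% = agonist plus DMSO wells and 100% = wells without agonist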
Target sequence (P32249 whole entry, looked up, the tested form may be a part): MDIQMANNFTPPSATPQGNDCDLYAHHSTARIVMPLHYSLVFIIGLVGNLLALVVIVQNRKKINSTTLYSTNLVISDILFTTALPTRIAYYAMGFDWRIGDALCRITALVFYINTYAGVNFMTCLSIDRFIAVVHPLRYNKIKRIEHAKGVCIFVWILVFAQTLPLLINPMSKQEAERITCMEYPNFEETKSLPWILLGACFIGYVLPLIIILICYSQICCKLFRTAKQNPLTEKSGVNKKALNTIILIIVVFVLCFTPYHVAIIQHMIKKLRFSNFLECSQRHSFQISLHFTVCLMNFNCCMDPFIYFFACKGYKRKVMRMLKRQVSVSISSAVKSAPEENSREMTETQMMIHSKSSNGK
GAA850 FXN act: activators of GAA850 frataxin (FXN) promoter; HEK293 lucGAA850 FXN promoter luciferase reporter, 24 h; percent of 10 µM SAHA response; activation, % at 6 µM; 360,000 tested, 0.56% active; AID 540364;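 active = activation above the average of all compounds screened plus 3 SD, cutoff fixed separately per campaign, cut at about 7.5% in these data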;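 note: 0% = DMSO wells and 100% = 10 µM SAHA wells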
EBI2 antag conf: confirmation of human EBI2 receptor antagonists; shares compounds with EBI2 block; EBI2 beta-arrestin luminescence, 7a,25-OHC antagonism; inhibition, % at 5 µM; 2,400 tested, 29% active;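 active = inhibition of at least 50%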
EBI2 ag: EBI2 agonism counter-screen. activation, % at 5 µM. EBI2-expressing cells, agonist mode, luminescence, 60 min; 0% vehicle, 100% 7α,25-dihydroxycholesterol control. 2,400 tested, under 10 active. shares compounds with EBI2 block. AID 652000;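 active = activation of at least 50%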
bGal cs: inhibits E. coli beta-galactosidase, counter-screen for EBI2 antagonists; shares compounds with EBI2 block; 2,400 tested, 1% active; purified beta-galactosidase, luminescent Galacton Star, 15 min; AID 652176; inhibition, % at 5 µM;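 active = replicate-average signal at least 3 plate SD below neutral wells, shown as high inhibition, flagging enzyme-inhibiting false positives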;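 note: 0% = DMSO wells with enzyme and 100% = wells lacking enzyme; higher means stronger loss of beta-gal luminescence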
* marks the source's active call; other numbers are inactive results; x = no result shown.

SMILES | CCR6 antag | APJ antag | CXCR6 block | APJ ag | EBI2 block | GAA850 FXN act | EBI2 antag conf | EBI2 ag | bGal cs
CCCSc1ccc(-c2nn(-c3ccccc3)cc2/C=C(/C#N)C(=O)N2CCOCC2)cc1 | 19.7 | -16.4 | 8.8 | -0.4 | 50.2* | 2.0 | 31.9 | 1.1 | -0.4
COC(=O)C1C=CC(OC2OC(COC(C)=O)C(OC(C)=O)C(OC(C)=O)C2OC(C)=O)n2c(=O)n(-c3ccccc3)c(=O)n21 (centres undefined) | 23.3 | x | 13.8 | x | -3.2 | -8.9 | x | x | x
CCOC(=O)N1CCN(C(=O)c2ccc3ccccc3c2)CC1 | 14.9 | -1.6 | -3.4 | 0.0 | 67.6* | 0.5 | 30.9 | -1.4 | -9.8
CN(N)c1ccc2c(C(F)(F)F)cc(C(F)(F)F)nc2n1 | -1.0 | 13.4 | -1.6 | -2.1 | -3.5 | 1.9 | x | x | x
Cc1nc(SCC(=O)c2cc(C)n(C3CC3)c2C)c2ccccc2n1 | x | x | -4.1 | x | 7.1 | -0.1 | x | x | x
Cc1cc(C)c(OCC(=O)N2CC=C(c3ccccc3)CC2)c(C)c1 | 2.1 | 2.3 | 0.7 | -1.6 | 60.4* | -1.0 | 70.9* | 3.7 | -3.1
CCOc1ccccc1N1CCN(C(=O)c2ccncc2)CC1 | 0.7 | 0.6 | 6.6 | -7.0 | -18.5 | 1.8 | x | x | x
COc1ccc(CNc2ccc(-c3ccc(OC)cc3)nn2)cc1 | -4.0 | 7.5 | 9.8 | 3.2 | 74.3* | 4.0 | 38.9 | 0.3 | 3.9
COc1ccc2oc(C(=O)OC(C)C(=O)N3C(C)CCCC3C)c(C)c2c1 (centres undefined) | 13.9 | 5.4 | -0.2 | 0.0 | 10.0 | 0.8 | x | x | x
COc1cc(OC)c(C=NNC(=S)NC23CC4CC(CC(C4)C2)C3)c(OC)c1 | 20.1 | x | 9.4 | x | 53.5* | 0.7 | 12.0 | 0.5 | -4.6
Cc1ccc(OCCOC(=O)C2CCN(S(=O)(=O)c3ccc(C)c(C)c3)CC2)cc1 | 1.8 | 11.1 | -1.0 | -1.7 | 56.3* | -1.6 | 26.0 | -0.1 | 6.5
Cc1ccc(S(=O)(=O)NCC(=O)NCC(=O)NCCc2ccc(Cl)cc2)cc1C | x | x | -11.9 | x | -2.5 | -1.4 | x | x | x
O=C(c1cc2cc(Br)ccc2o1)N1CCCCC1 | 16.0 | 6.3 | -5.8 | -3.5 | 57.5* | 5.3 | 16.9 | -0.3 | -8.4
COc1ccc(OCC(=O)N2CCN(C(=O)Cc3ccccc3)CC2)cc1 | 9.0 | 5.1 | 0.7 | -2.4 | 76.1* | 3.2 | 48.5 | 0.9 | 4.9
CCOc1ccccc1N1CCN(C(=O)c2cc3ccccc3cc2OC)CC1 | 1.8 | 18.3 | 6.3 | -4.7 | 56.8* | -4.3 | 31.0 | 0.5 | 8.5
CCN(CC)c1ccc(NC(=O)COc2ccc(C)cc2)cc1 | 11.2 | -8.4 | -8.4 | 0.5 | 48.2* | 1.3 | 4.8 | -0.5 | -12.6
CCOC(=O)CCCCCC(=O)Nc1ccc2c(c1)C(=O)N([C@@H](C)CO)C[C@@H](C)[C@H](CN(C)S(=O)(=O)c1cccs1)OCCCC[C@H](C)O2 | x | x | -0.4 | x | -8.5 | 0.1 | x | x | x
CN1CCN(C(=O)c2ccc3ccccc3c2)CC1 | 11.3 | -13.9 | -5.4 | -3.9 | 40.7 | 3.0 | x | x | x
CC(C)Nc1nc(Cl)nc(N(C#N)CN2C(=O)c3ccccc3C2=O)n1 | 17.1 | 0.3 | 20.1 | -1.6 | 56.5* | 3.0 | 52.8* | 0.3 | 6.0
COc1ccc(OCC(O)COc2ccc(OC)cc2)cc1 | -7.8 | 4.9 | -12.6 | 1.9 | 71.5* | 1.3 | 60.2* | 1.2 | 7.8
COc1ccc(S(=O)(=O)N2CCOCC2)cc1NC(=O)COC(=O)c1oc2ccccc2c1C | 4.8 | 4.8 | 4.0 | -1.4 | 1.5 | 1.9 | x | x | x
CCCCOC(=O)C(C#N)c1nc2ccccc2nc1N1CCN(Cc2ccc3c(c2)OCO3)CC1 (centres undefined) | 17.3 | 8.7 | 25.4 | -6.5 | 45.9* | 1.6 | 17.7 | -2.0 | -3.1
O=C(c1ccc2ncsc2c1)N1CCN(c2ccccc2Cl)CC1 | -2.6 | -2.0 | 0.0 | -0.6 | 73.9* | 6.5 | 53.9* | 0.7 | 1.1
Cc1cc(C)n(-c2ccc(C(=O)N3CCN(S(=O)(=O)c4ccc(Br)cc4Cl)CC3)cc2)n1 | x | x | -4.9 | x | 92.0* | 0.5 | 65.3* | -1.2 | -14.9
CC(C)(C)c1ccc(/C=N/NC(=S)NCc2ccccc2)cc1 | 20.5 | -3.2 | 9.6 | -2.4 | 18.5 | 0.7 | x | x | x
SMILES | CCR6 antag | APJ antag | CXCR6 block | APJ ag | EBI2 block | GAA850 FXN act | EBI2 antag conf | EBI2 ag | bGal cs
Brc1ccc(-c2nnc3sc(CN4CCC5(CC4)OCCO5)cn23)cc1 | 14.2 | 9.6 | 5.2 | -1.7 | 55.8* | -0.4 | 36.0 | -0.2 | -10.1
COc1ccccc1C(=O)N1CCN(C(=O)c2oc3ccc(C)cc3c2C)CC1 | 15.5 | -21.1 | 4.0 | 0.5 | 64.5* | 1.7 | 40.0 | 0.5 | 5.8
CCCS(=O)(=O)N1CCN(C(=O)COc2ccc(OC)cc2)CC1 | -7.5 | -24.9 | 0.9 | -1.8 | 61.7* | 0.4 | 42.1 | 1.6 | 10.9
COc1cccc(C(=O)N2CCN(C(=O)COc3ccc4ccccc4c3)CC2)c1 | -2.5 | -6.9 | 1.4 | -3.9 | 95.3* | 1.8 | 78.0* | 0.7 | 8.0
COC(=O)c1cc(-c2ccc(OC)cc2)on1 | -17.0 | -5.4 | -9.0 | -2.3 | -8.6 | -0.6 | x | x | x
COc1ccc(OCC(O)CNC(=O)c2ccc(Br)cc2)cc1 (centres undefined) | 20.9 | -12.9 | 3.1 | -2.2 | 53.5* | -2.0 | 35.7 | 1.0 | 8.8
COc1ccc(OC2C(=O)N(Cc3ccc(F)cc3)C2c2cc(OC)c(OC)c(OC)c2)cc1 (centres undefined) | -7.3 | 16.5 | 2.1 | -3.3 | 1.9 | -0.7 | x | x | x
Cc1ccc(-c2ccc(=O)n(Cc3c(F)cccc3Cl)n2)cc1 | -10.5 | -3.9 | -8.3 | -0.6 | 8.7 | 2.3 | x | x | x
COc1cc(C2OC(=O)C3C(c4ccc(OC(C)=O)c(OC)c4)OC(=O)C23)ccc1OC(C)=O (centres undefined) | 5.0 | -5.7 | 6.3 | -2.7 | 61.9* | 3.2 | -2.8 | -0.7 | -9.6
Cc1cc(C(=O)CN2C(=O)C(=O)N(CC(C)C)C2=O)c(C)n1C1CC1 | 0.8 | 1.6 | 1.1 | -2.7 | 5.7 | 2.8 | x | x | x
Cc1c(C(=O)N2CCN(S(=O)(=O)c3ccccc3)CC2)oc2ccc(Br)cc12 | 9.4 | -1.0 | 1.2 | -3.3 | 57.6* | 1.0 | 35.1 | -0.1 | 9.4
O=C(CNc1cc(S(=O)(=O)N2CCOCC2)ccc1N1CCCC1)Nc1ccc(Cl)cc1 | 9.3 | x | 0.0 | x | 8.7 | 1.2 | x | x | x
Cc1ccc(C)c(N2CCN(C(=O)c3ccc4nsnc4c3)CC2)c1 | 11.4 | -8.3 | 7.2 | -4.5 | 47.1* | -4.9 | 12.6 | -0.4 | -4.5
COc1ccc(-c2csc(NC(=O)CCNC(=O)c3ccco3)n2)cc1 | x | x | 4.3 | x | -6.0 | 0.3 | x | x | x
Cc1cc2[nH]c3c4ccccc4nc(C)c3c2cc1C | 3.0 | x | -6.1 | x | -3.0 | -0.9 | x | x | x
